Read-outs that look alike come from different tables or passages of the source. Blank lines part the entries; values can stand above or below the compound they belong to.
What was measured:
COX-1 [1] = details: cited from earlier work
COX-2 [2] = details: read-out: IC50 COX-2 monkey; cited from earlier work
COX-1 [3] = details: cited from earlier work; for IC50: read-out: IC50 COX-1 monkey
[4] = radioligand stability in monkey whole blood and plasma in vitro; type: in vitro ADME; details: monkey whole blood or plasma, 30 min, room temperature
Method in brief: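 Formulated radioligand was incubated with monkey whole blood or plasma at room temperature for at least 30 min. Blood was lysed with water, and samples were deproteinized with acetonitrile and centrifuged at 10 000g. Supernatants were analysed by reversed-phase radio-HPLC, and precipitates were γ-counted for extraction efficiency. Stability was taken as the % unchanged radioligand divided by radiochemical purity.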

[5] = plasma free fraction by ultrafiltration, pooled human plasma; type: in vitro ADME; details: pooled (standard) human plasma
Method in brief: (§1)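 Free fraction was measured in triplicate by ultrafiltration through membrane filters, with filtrate radioactivity read by γ-counting. Plasma was venous plasma from each monkey, or pooled human arterial plasma stored at −80 °C. The human plasma served as the standard for normalization across studies.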

[6] = baseline PET brain time-activity curves in rhesus monkey; type: in vivo, rhesus monkey (Macaca mulatta); details: for decline of whole-brain radioactivity from peak / radioactivity concentration in whole brain: at 85 min; for peak radioactivity concentration in whole brain / time of peak radioactivity concentration in whole brain: i.v. radioligand
Method in brief: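 Male rhesus monkeys (7.5–12.8 kg) were given ketamine (10 mg/kg i.m.) and kept on 1.6% isoflurane, head in a stereotaxic frame, and imaged on a microPET Focus 220. Radioligand (212 ± 37 MBq) in saline-ethanol 90:10 was given as an i.v. bolus over 1 min. The 120 min acquisition was reconstructed by FORE/2D FBP with attenuation, scatter and decay correction and coregistered to an MRI template. Regional gray-matter curves were expressed as SUV.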

[7] = plasma free fraction by ultrafiltration, monkey plasma; type: in vitro ADME
Method in brief: as §1

[8] = log D by partition between n-octanol and sodium phosphate buffer; type: physicochemical; details: n-octanol / sodium phosphate buffer 0.15 M, pH 7.4
Method in brief: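 Radioligand partitioned between n-octanol and 0.15 M sodium phosphate buffer, pH 7.4. Radioactivity in each phase counted by γ-counter. Buffer-phase radioactivity corrected for parent fraction by reversed-phase radio-HPLC on a C18 column.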

[9] = radiometabolite analysis of monkey plasma after i.v. radioligand; type: in vivo, rhesus monkey
COX-1 [10] = target: T1, COX-1 (Macaca mulatta, UniProt F6S984); experiment: kinetic modeling of PET data; type: in vivo, rhesus monkey; details: for reduction of [11C]PS13 brain regional VT values by preadministration: KTP-Me 3 mg/kg, MC1 0.3 mg/kg i.v.; for VND of [11C]PS13 (x-axis intercept of Lassen plot), by blocker experiment: PS13 1 mg/kg or KTP-Me 3 mg/kg as blocker
T1 sequence (F6S984 25-599): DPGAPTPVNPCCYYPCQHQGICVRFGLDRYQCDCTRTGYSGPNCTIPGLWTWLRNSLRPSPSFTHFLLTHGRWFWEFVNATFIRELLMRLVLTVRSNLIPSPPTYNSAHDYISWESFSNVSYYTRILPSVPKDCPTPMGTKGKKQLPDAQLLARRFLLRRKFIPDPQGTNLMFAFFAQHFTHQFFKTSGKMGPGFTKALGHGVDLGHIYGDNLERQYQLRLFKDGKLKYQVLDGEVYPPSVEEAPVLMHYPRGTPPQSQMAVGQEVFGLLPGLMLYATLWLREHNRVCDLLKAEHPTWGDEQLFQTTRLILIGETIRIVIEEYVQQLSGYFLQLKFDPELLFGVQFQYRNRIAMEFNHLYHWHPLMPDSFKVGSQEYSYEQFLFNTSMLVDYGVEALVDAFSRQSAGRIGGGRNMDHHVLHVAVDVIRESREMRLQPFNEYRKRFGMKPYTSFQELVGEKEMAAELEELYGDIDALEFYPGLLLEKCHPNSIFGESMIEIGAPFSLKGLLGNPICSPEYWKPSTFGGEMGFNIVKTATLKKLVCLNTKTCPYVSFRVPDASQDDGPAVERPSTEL
Method in brief: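 Each baseline scan was followed >3 h later by a blocking scan, with blocker given as an i.v. bolus 5–10 min before radioligand. Femoral arterial samples were taken every 15 s to 120 s, then at 3–120 min, and parent radioligand was measured by reversed-phase radio-HPLC. VT was estimated by voxel-level Logan analysis, uncorrected for blood volume, with identifiability as % SE. A Lassen plot of regional VT gave occupancy from its slope and VND from its x-intercept.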

COX-1 [11] = target: T1, COX-1; experiment: paired baseline/preblock PET experiments with [11C]PS13 in rhesus monkey; type: in vivo, rhesus monkey (Macaca mulatta); details: for decline of whole-brain radioactivity from peak / radioactivity in whole brain: 45 min after injection; for peak whole-brain radioactivity of [11C]PS13 after administration of blocker: blocker i.v. before [11C]PS13: PS13 1 mg/kg, KTP-Me 3 mg/kg, MC1 0.3 mg/kg; for whole-brain radioactivity of [11C]PS13 after administration of blocker: 45 min after radioligand, PS13 1 mg/kg, KTP-Me 3 mg/kg i.v.
Method in brief: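 Male rhesus monkeys (7.5–12.8 kg) received an i.v. bolus of radioligand (212 ± 37 MBq; 114 ± 74 GBq/μmol) over 1 min. A baseline scan was followed more than 3 h later by a blocking scan, with inhibitor given i.v. minutes before radioligand. Scans were corrected for attenuation and scatter, and frames ran from 30 s to 10 min. Whole-brain (gray matter) time–activity curves were expressed as SUV.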

COX-2 [12] = details: read-out: IC50 COX-2 human; cited from earlier work
COX-1 [13] = details: cited from earlier work; remark: listed apart in the source
[14] = cited from earlier work
[15] = baseline of the paired experiment using KTP-Me
[16] = baseline of the paired experiments using PS13
[17] = baseline of the paired experiment with MC1

Compound: C[C@H](C(=O)O)c1cccc(C(=O)c2ccccc2)c1 [KTP, (S)-ketoprofen, reference compound]
IC50 (COX-1 [1]; read-out: IC50 COX-1 human): 20 nM
IC50 (COX-1 [1]; read-out: IC50 for inhibiting human COX-1): 47 nM
IC50 (COX-2 [2]): 400 nM
IC50 (COX-1 [3]): 1 nM

radiochemical stability [4]: > 99%
human fP (n = 3) [5]: 0.036 ± 0.001
decline of whole-brain radioactivity from peak [6]: 85%
radioactivity concentration in whole brain [6]: 0.62 SUV
peak radioactivity concentration in whole brain ([6]; rhesus monkey): 4.26 SUV
time of peak radioactivity concentration in whole brain ([6]; rhesus monkey): 1.75 min
monkey fP (n = 3) [7]: 0.042 ± 0.001
log D (n = 6) [8]: 3.29 ± 0.00
Compound: COc1ccc(-c2nc(O[11CH3])nn2-c2ccc(OC)cc2)cc1 [[^11C]PS1]

Compound: COc1ccc(-c2nc(OCF)nn2-c2ccc(OC)cc2)cc1 [[^2H2,^18F]PS2]
IC50 (COX-1 [1]; read-out: IC50 COX-1 human): 4 ± 2 nM
IC50 (COX-2 [2]): > 1000 nM
IC50 (COX-1 [3]): 3.6 ± 1 nM

radiochemical stability [4]: > 99%
radioactivity in plasma represented by each species ([9]; 90 min after i.v. injection of [11C]PS13, radio-HPLC): 48.9%
radioactivity in plasma represented by unchanged radioligand ([9]; at 90 min, baseline and self-block experiments): about 50%
identifiability (SE) of VT (COX-1 [10]; all examined brain regions, Logan graphical analysis): 0.1–1.8%
radioactivity uptake in brain specifically bound to COX-1 (COX-1 [10]; pharmacological preblock experiments, monkey): about 55%
human fP (n = 3) [5]: 0.002 ± 0.000
decline of whole-brain radioactivity from peak [6]: 54%
monkey fP (n = 3) [7]: 0.011 ± 0.001
decline of whole-brain radioactivity from peak (COX-1 [11]; [15]): 43%
radioactivity in whole brain (COX-1 [11]; [15]): 1.65 SUV
decline of whole-brain radioactivity from peak (COX-1 [11]; [16]): 36%
radioactivity in whole brain (COX-1 [11]; [16]): 1.88 SUV
peak radioactivity in whole brain (COX-1 [11]; [15]): 2.90 SUV
peak uptake of radioactivity in brain (COX-1 [11]; [17]): 3.73 SUV
time of peak uptake of radioactivity in brain (COX-1 [11]; [17]): 3.5 min
peak radioactivity in whole brain (COX-1 [11]; [16]): 2.92 SUV
log D (n = 6) [8]: 4.26 ± 0.04
Compound: COc1ccc(-c2nc(OCC(F)(F)F)nn2-c2ccc(OC)cc2)cc1 [[^11C]PS13, [^11C]1,5-bis(4-methoxyphenyl)-3-(2,2,2-trifluoroethoxy)-1H-1,2,4-triazole]

Compound: COc1ccc(-c2nc(OC)nn2-c2ccc(OC)cc2)cc1 [[^11C]PS1]
IC50 (COX-1 [1]; read-out: IC50 COX-1 human): 5 ± 5.2 nM
IC50 (COX-2 [2]): > 1000 nM
IC50 (COX-2 [12]): > 1000 nM
IC50 (COX-1 [3]): 4.6 ± 1.3 nM

reduction of [11C]PS13 brain regional VT values by preadministration (COX-1 [10]; PS13 1 mg/kg): no effect
time of peak brain radioactivity of [11C]PS13 after administration of blocker (COX-1 [11]; MC1 0.3 mg/kg i.v.): 3.5 min
peak whole-brain radioactivity of [11C]PS13 after administration of blocker (COX-1 [11]): 4.86 SUV
Compound: COc1cc(NCc2cccs2)nc(-c2ccc(S(C)(=O)=O)cc2)n1 [MC1, 6-methoxy-2-(4-(methylsulfonyl)phenyl)-N-(thiophen-2-ylmethyl)pyrimidin-4-amine, reference compound]
fold lower potency for inhibiting COX-1 than COX-2 (COX-1 [1]; human): > 1000 fold
fold lower potency for inhibiting COX-1 than COX-2 (COX-1 [3]; monkey): > 1000 fold

Compound: C[C@@H](C(=O)O)c1cccc(C(=O)c2ccccc2)c1 (single isomer, unassigned) [R-enantiomer of KTP]
potency for inhibiting COX-1 (COX-1 [13]): negligible potency

VND of [11C]PS13 (x-axis intercept of Lassen plot), by blocker experiment (COX-1 [10]): 1.8 mL/cm^3
COX-1 occupancy (slope of Lassen plot) (COX-1 [10]; PS13 1 mg/kg, KTP-Me 3 mg/kg i.v., radioligand [11C]PS13): 72 ± 4%
whole-brain radioactivity of [11C]PS13 after administration of blocker (COX-1 [11]): 1.09 SUV
peak whole-brain radioactivity of [11C]PS13 after administration of blocker (COX-1 [11]): 4.14 SUV
Compound: COC(=O)[C@@H](C)c1cccc(C(=O)c2ccccc2)c1 [KTP-Me, (S)-ketoprofen methyl ester, reference compound]

VND of [11C]PS13 (x-axis intercept of Lassen plot), by blocker experiment (COX-1 [10]): 2.5 mL/cm^3
reduction of [11C]PS13 brain regional VT values by preadministration (COX-1 [10]; PS13 1 mg/kg): about 55%
receptor occupancy at 1 mg/kg (COX-1 [10]; rhesus monkey, iv, read-out: COX-1 occupancy (slope of Lassen plot)): 87 ± 4%
whole-brain radioactivity of [11C]PS13 after administration of blocker (COX-1 [11]): 1.11 SUV
peak whole-brain radioactivity of [11C]PS13 after administration of blocker (COX-1 [11]): 3.60 SUV
Compound: COc1ccc(-c2nc(OCC(F)(F)F)nn2-c2ccc(OC)cc2)cc1 [PS13, 1,5-bis(4-methoxyphenyl)-3-(2,2,2-trifluoroethoxy)-1H-1,2,4-triazole]

Compound: [^11C]-Ketoprofen [[^11C]KTP]
brain penetrance [14]: poorly brain-penetrant

radiochemical stability [4]: > 99%
radioactivity in plasma that was parent radioligand ([9]; by about 25 min after i.v. injection): 50%
human fP (n = 3) [5]: 0.021 ± 0.000
decline of whole-brain radioactivity from peak [6]: 74%
radioactivity concentration in whole brain [6]: 1.05 SUV
peak radioactivity concentration in whole brain ([6]; rhesus monkey): 4.11 SUV
time of peak radioactivity concentration in whole brain ([6]; rhesus monkey): 7 min
radioactivity in skull on brain image (radiodefluorination) ([6]; rhesus monkey): uptake of radioactivity in skull
monkey fP (n = 3) [7]: 0.039 ± 0.001
log D (n = 6) [8]: 3.26 ± 0.01
Compound: [2H]C([2H])([18F])Oc1nc(-c2ccc(OC)cc2)n(-c2ccc(OC)cc2)n1 [[^2H2,^18F]PS2]

— paper PMC6371780 (ACS chemical neuroscience, 2018)
